# Results reported in ChEMBL document CHEMBL1142293, “Thiol-based angiotensin-converting enzyme 2 inhibitors: P1 modifications for the exploration of the S1 subsite” (Bioorg Med Chem Lett, 2008).
# Tests used:
# Conditions in all cases: read-out: Ki app
# [1] = biological target: Angiotensin-converting enzyme (Homo sapiens, UniProt P12821); assay: Inhibition of human recombinant ACE by fluorescence assay
# In short: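 Recombinant human ACE at 0.5 nM was incubated with 10 μM MCA-Ala-Ser-Asp-Lys-Dap(DNP)-OH substrate. Buffer was 1 μM Zn(OAc)2, 100 μM TCEP reducing agent, 50 mM Hepes, 300 μM CHAPS and 300 mM NaCl, pH 7.5. Inhibitor was pre-incubated before substrate was added. Fluorescence read-out gave apparent Ki.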
# Neprilysin = Neprilysin (Homo sapiens, UniProt P08473); assay: Inhibition of human recombinant NEP by fluorescence assay
# In short: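 Recombinant human NEP at 0.15 nM was assayed with 2 μM FAM-[…]TAMRA)-NH2 substrate. Inhibitor was pre-incubated, then substrate added. Fluorescence gave Ki App, with average %CV 43%.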
# Carboxypeptidase A1 = biological target: T1, Carboxypeptidase A1 (Homo sapiens, UniProt P15085); assay: Inhibition of human recombinant carboxy peptidase A1 by fluorescence assay
# T1 sequence (P15085 whole entry): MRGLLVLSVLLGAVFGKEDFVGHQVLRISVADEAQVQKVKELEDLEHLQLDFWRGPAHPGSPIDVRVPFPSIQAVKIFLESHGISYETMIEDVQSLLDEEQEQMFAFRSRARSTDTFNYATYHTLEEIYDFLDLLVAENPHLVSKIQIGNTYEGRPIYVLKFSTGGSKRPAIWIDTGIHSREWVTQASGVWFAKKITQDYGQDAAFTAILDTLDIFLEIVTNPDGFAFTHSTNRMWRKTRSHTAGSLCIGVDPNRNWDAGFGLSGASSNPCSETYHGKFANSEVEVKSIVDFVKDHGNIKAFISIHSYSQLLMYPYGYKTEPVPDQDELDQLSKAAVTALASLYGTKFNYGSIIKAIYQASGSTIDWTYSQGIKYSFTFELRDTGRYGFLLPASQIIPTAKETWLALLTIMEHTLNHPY
# [2] = biological target: Angiotensin-converting enzyme 2 (Homo sapiens, UniProt Q9BYF1); assay: Inhibition of human recombinant ACE2 by fluorescence assay
# In short: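 Fluorescence assay with 0.4 nM recombinant human ACE2 and 30 μM MCA-Tyr-Val-Ala-Asp-Ala-Pro-Lys(DNP)-OH substrate. Pre-incubation with inhibitor preceded substrate addition. Apparent Ki was reported, with average %CV 45%. Thiols were diluted from 10 mM stocks in 50% aqueous acetonitrile just before assay.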
# Chain of Neprilysin (P08473 whole entry): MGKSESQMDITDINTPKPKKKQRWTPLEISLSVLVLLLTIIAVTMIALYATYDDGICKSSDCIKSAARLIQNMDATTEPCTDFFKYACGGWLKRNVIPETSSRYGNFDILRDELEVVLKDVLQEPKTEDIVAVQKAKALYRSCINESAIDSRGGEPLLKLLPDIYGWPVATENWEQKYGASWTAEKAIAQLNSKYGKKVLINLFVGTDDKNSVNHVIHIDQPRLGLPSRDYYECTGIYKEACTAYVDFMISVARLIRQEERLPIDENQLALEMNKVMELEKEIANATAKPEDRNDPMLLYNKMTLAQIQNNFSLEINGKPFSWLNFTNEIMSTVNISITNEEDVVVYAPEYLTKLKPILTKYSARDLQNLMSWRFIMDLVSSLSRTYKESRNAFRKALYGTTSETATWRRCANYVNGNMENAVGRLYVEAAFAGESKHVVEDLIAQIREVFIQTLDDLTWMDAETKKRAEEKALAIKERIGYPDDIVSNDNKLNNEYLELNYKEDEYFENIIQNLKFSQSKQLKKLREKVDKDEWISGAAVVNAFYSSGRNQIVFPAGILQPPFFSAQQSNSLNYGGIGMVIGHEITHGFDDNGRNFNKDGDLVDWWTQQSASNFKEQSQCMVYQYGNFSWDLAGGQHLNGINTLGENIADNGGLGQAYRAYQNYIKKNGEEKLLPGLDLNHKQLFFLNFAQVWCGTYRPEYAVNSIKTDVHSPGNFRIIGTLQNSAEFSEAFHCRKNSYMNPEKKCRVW
# Chain of Angiotensin-converting enzyme 2 (Q9BYF1 whole entry): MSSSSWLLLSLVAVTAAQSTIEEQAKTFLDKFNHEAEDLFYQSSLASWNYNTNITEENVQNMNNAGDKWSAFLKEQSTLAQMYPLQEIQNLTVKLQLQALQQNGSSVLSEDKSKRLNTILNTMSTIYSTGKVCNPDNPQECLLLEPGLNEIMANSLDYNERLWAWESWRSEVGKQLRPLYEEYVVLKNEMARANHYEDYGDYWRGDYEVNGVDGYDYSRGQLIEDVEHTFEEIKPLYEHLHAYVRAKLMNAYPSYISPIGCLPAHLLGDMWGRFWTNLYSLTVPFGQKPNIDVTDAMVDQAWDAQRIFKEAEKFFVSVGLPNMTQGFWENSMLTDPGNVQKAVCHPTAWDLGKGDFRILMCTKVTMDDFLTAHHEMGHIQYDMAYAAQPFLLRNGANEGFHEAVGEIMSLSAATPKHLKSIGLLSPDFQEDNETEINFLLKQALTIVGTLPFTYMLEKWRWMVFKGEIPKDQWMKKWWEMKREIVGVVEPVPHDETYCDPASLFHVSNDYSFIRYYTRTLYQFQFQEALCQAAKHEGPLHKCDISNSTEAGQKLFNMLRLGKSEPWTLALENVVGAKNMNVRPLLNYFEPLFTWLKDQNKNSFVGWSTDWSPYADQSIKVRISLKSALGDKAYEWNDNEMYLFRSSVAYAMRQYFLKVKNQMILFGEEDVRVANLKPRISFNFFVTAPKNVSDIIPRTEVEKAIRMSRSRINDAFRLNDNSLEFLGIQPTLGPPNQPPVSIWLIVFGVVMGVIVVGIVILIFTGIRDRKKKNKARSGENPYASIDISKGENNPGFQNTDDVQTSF
# Chain of Angiotensin-converting enzyme (P12821 whole entry): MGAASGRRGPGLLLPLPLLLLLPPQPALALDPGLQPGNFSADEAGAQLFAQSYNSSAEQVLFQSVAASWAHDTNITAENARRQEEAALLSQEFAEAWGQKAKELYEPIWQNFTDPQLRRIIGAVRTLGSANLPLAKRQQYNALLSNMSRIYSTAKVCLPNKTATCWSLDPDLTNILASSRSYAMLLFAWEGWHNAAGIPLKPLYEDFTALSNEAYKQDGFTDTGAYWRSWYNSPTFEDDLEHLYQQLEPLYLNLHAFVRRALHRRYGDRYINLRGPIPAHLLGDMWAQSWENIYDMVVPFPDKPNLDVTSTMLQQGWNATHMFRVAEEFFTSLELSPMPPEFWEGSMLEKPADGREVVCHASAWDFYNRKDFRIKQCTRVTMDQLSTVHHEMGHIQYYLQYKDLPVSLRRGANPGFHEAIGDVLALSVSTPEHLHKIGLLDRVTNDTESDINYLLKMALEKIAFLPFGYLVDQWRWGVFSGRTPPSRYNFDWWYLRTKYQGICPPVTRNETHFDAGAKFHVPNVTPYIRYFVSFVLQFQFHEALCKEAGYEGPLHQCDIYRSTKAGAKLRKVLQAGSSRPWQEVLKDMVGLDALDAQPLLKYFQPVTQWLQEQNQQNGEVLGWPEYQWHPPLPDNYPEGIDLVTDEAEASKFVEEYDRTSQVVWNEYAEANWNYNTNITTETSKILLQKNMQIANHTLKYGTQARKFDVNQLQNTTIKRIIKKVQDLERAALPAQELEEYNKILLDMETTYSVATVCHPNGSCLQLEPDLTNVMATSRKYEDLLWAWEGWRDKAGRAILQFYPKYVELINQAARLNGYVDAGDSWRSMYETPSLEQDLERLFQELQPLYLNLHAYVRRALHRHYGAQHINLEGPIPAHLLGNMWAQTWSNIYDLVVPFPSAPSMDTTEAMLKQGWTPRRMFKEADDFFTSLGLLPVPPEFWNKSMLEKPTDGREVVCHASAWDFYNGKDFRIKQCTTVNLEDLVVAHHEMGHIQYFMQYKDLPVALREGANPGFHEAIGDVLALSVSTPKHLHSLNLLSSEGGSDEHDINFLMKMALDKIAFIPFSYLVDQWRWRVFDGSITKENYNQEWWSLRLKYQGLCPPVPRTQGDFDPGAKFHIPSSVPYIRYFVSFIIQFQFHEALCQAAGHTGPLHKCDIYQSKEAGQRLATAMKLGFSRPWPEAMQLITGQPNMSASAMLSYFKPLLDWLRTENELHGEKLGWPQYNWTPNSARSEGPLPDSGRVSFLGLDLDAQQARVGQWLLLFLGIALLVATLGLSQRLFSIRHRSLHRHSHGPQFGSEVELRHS
Compound,Ki [1],Ki (Neprilysin),Ki (Carboxypeptidase A1),Ki [2]
O=C(N[C@@H](Cc1ccc(-c2ccccc2)cc1)C(=O)O)[C@H](S)Cc1ccccc1,520 nM,1.3 nM,0.31 µM,1400 nM
CC[C@@H](C)[C@H](S)C(=O)N[C@@H](Cc1ccc(-c2ccccc2)cc1)C(=O)O,490 nM,27 nM,11 µM,1.5 nM
O=C(O)[C@H](Cc1ccc(-c2ccccc2)cc1)NC(=O)[C@@H](S)C1CCCCC1,13000 nM,1300 nM,12 µM,65 nM
O=C(O)[C@H](Cc1ccc(-c2ccccc2)cc1)NC(=O)[C@@H](S)C1CCC1,620 nM,5.4 nM,12 µM,2.4 nM
CC[C@H](C)[C@H](S)C(=O)N[C@@H](Cc1ccc(-c2ccccc2)cc1)C(=O)O,200 nM,2.4 nM,15 µM,1.6 nM
CC(C)[C@H](S)C(=O)N[C@@H](Cc1ccc(-c2ccccc2)cc1)C(=O)O,200 nM,13 nM,17 µM,1.5 nM
CC(C)(C)C[C@H](S)C(=O)N[C@@H](Cc1ccc(-c2ccccc2)cc1)C(=O)O,2700 nM,2.6 nM,22 µM,7.1 nM
O=C(O)[C@H](Cc1ccc(-c2ccccc2)cc1)NC(=O)[C@@H](S)CC1CCCCC1,840 nM,130 nM,17 µM,420 nM
O=C(O)[C@H](Cc1ccc(-c2ccccc2)cc1)NC(=O)[C@@H](S)Cc1ccc2ccccc2c1,210 nM,140 nM,32 µM,550 nM
CC(C)(S)C(=O)N[C@@H](Cc1ccc(-c2ccccc2)cc1)C(=O)O,3400 nM,730 nM,–,2300 nM
O=C(O)[C@H](Cc1ccc(-c2ccccc2)cc1)NC(=O)[C@@H](S)C1CCCC1,700 nM,38 nM,12 µM,1.8 nM
O=C(O)[C@H](Cc1ccc(-c2ccccc2)cc1)NC(=O)[C@@H](S)c1ccccc1,> 10000 nM,410 nM,–,84 nM

# Stronger by Ki [1], values ahead:
Ki [1],Ki (Neprilysin),Ki (Carboxypeptidase A1),Ki [2],Compound
9.3 nM,1.2 nM,8.9 µM,1.8 nM,CCCC[C@H](S)C(=O)N[C@@H](Cc1ccc(-c2ccccc2)cc1)C(=O)O
8.6 nM,0.8 nM,9.3 µM,1.4 nM,CC[C@H](S)C(=O)N[C@@H](Cc1ccc(-c2ccccc2)cc1)C(=O)O
21 nM,23 nM,14 µM,6.9 nM,C[C@H](S)C(=O)N[C@@H](Cc1ccc(-c2ccccc2)cc1)C(=O)O
16 nM,13 nM,1.7 µM,320 nM,O=C(CS)N[C@@H](Cc1ccc(-c2ccccc2)cc1)C(=O)O
3.2 nM,0.28 nM,11 µM,1.4 nM,CC(C)C[C@H](S)C(=O)N[C@@H](Cc1ccc(-c2ccccc2)cc1)C(=O)O
30 nM,1.1 nM,1.2 µM,86 nM,O=C(O)[C@H](Cc1ccc(-c2ccccc2)cc1)NC(=O)[C@@H](S)Cc1ccccc1
93 nM,2.6 nM,5 µM,860 nM,O=C(O)[C@H](Cc1ccc(-c2ccccc2)cc1)NC(=O)[C@@H](S)CCc1ccccc1
